The source made the active and inactive calls. The rule behind the calls is not given here.
Experiments:
[1] = Cytotoxicity against human WI38 cells; format: cell-based; conditions: WI-38
Outline: (§1)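 Cells were exposed to samples dissolved in DMSO for 72 h in RPMI-1640 medium with 10% fetal bovine serum. Inhibition of proliferation was read by the tetrazolium-based colorimetric MTT viability assay. The panel comprised NCI-H460 lung, MCF-7 breast, SF-268 glioma and MIA Pa Ca-2 pancreatic carcinoma lines, plus normal primary WI-38 fibroblasts.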

NCI-H460 [2] = test: Cytotoxicity against human NCI-H460 cells by MTT assay; format: functional, cell-based; outline: as §1
SF-268 [3] = test: Cytotoxicity against human SF268 cells; format: functional, cell-based; outline: as §1
MIA PaCa-2 [4] = test: Cytotoxicity against human MIAPaCa2 cells; format: functional, cell-based; outline: as §1
MCF7 [5] = test: Cytotoxicity against human MCF7 cells by MTT assay; format: functional, cell-based; outline: as §1
SF-268 [6] = test: Cytotoxicity against human SF268 cells at 10 ug/mL; format: functional, cell-based
MCF7 [7] = test: Cytotoxicity against human MCF7 cells at 10 ug/mL by MTT assay; format: functional, cell-based
NCI-H460 [8] = test: Cytotoxicity against human NCI-H460 cells at 10 ug/mL by MTT assay; format: functional, cell-based
[9] = Cytotoxicity against human WI38 cells at 10 ug/mL; format: cell-based; conditions: wi-38
MIA PaCa-2 [10] = test: Cytotoxicity against human MIAPaCa2 cells at 10 ug/mL; format: functional, cell-based

| Compound | IC50 [1] | IC50 (NCI-H460 [2]) | IC50 (SF-268 [3]) | IC50 (MIA PaCa-2 [4]) | IC50 (MCF7 [5]) | Activity (SF-268 [6]) | Activity (MCF7 [7]) | Activity (NCI-H460 [8]) | Activity [9] | Activity (MIA PaCa-2 [10]) |
| --- | --- | --- | --- | --- | --- | --- | --- | --- | --- | --- |
| COc1cccc2c1C(=O)c1c(O)c3c(c(O)c1C2=O)C[C@@](O)(C(=O)CO)C[C@@H]3O[C@H]1C[C@H](N)[C@H](O)[C@H](C)O1 [DOXORUBICIN] | 0.3 µM | 0.01 µM | – | – | – | – | – | – | – | – |
| C/C=C/C(=O)COC(=O)c1c(C)cc(O)cc1O [GLOBOSUMONE A] | 13 µM | 6.5 µM | 8.8 µM | 10.6 µM | 21.3 µM | – | – | – | – | – |
| Cc1cc(O)cc(O)c1C(=O)OCC(=O)C[C@H](C)O [GLOBOSUMONE B] | 14.2 µM | 24.8 µM | 29.1 µM | 30.2 µM | 21.9 µM | – | – | – | – | – |
| Cc1cc(O)cc(O)c1C(=O)OCC(=O)[C@@H](O)[C@H](C)O [GLOBOSUMONE C] | – | – | – | – | – | inactive | inactive | inactive | Not Active | inactive |
| Cc1cc(O)cc(O)c1C(=O)O [ORSELLINIC ACID] | – | – | – | – | – | inactive | inactive | inactive | Not Active | inactive |
| C/C=C/C1OC2=C(C(=O)C[C@H](C)O2)C(=O)[C@@H]1O (some centres not stated) [TRICHODION] | – | – | – | – | – | inactive | inactive | inactive | Not Active | inactive |

From ChEMBL document CHEMBL1158761, “Globosumones A-C, cytotoxic orsellinic acid esters from the Sonoran desert endophytic fungus Chaetomium globosum” (J Nat Prod, 2005)
